Activity calls are given as the source filed them. No cut-off for these calls is given here.
Columns and labels:
AGS = test: Cytotoxicity against human AGS cells after 72 hrs by SRB method; type: functional, cell-based
Outline: (§1)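 SRB assay in AGS and A549 solid tumour cells. Cells were seeded at 6000–10,000 per well, then exposed in triplicate to a concentration gradient for 72 h at 37 °C. IC50 was read from the dose–response curve as the average of triplicates.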

K562 = test: Cytotoxicity against human K562 cells after 48 hrs by MTT assay; type: functional, cell-based; settings: K562, 48 h
Outline: (§2)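 MTT assay in HL-60 and K562 leukemia cells. Cells were seeded at 6000–10,000 per well, then treated in triplicate with a concentration gradient for 48 h at 37 °C. IC50 was taken from the dose–response curve as the average of triplicates.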

HL-60 = test: Cytotoxicity against human HL60 cells after 48 hrs by MTT assay; type: functional, cell-based; settings: HL-60, 48 h; outline: as §2
A549 = test: Cytotoxicity against human A549 cells after 72 hrs by SRB method; type: functional, cell-based; settings: A549, 72 h; outline: as §1
[1] = Octanol-water partition coefficient, log P of the compound; type: physicochemical
Outline: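 Octanol–water partition coefficient; each reported P is the average of three measurements.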

[2] = Stability at pH 7.4 PBS at 1 ug/ml within 8 hrs; type: physicochemical; settings: buffer, pH 7.4, 8 h
Outline: (§3)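 Compound (100 µg/mL stock in acetonitrile, 1.0 mL) was added to 4.0 mL preincubated human plasma, mouse plasma or pH 7.4 phosphate buffer and held at 37 °C. Protein was precipitated with cold acetonitrile and the sample centrifuged. Supernatant was analysed by C18 HPLC with CH3CN/H2O 45:55 at 1.0 mL/min.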

Plasma [3] = test: Metabolic stability in human plasma at 1 ug/ml within 24 hrs; type: ADME, cell-free; outline: as §3
[4] = Stability at pH 7.4 PBS at 1 ug/ml after 8 hrs; type: physicochemical; settings: buffer, pH 7.4, 8 h; outline: as §3
Plasma [5] = test: Metabolic stability in mouse plasma at 1 ug/ml after 2 hrs; type: ADME, cell-free; outline: as §3
Calf thymus DNA = test: Binding affinity to calf thymus DNA after 24 hrs by circular dichroism; type: nucleic-acid assay; settings: Bos taurus
Outline: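 CT DNA dissolved and annealed in 10 mM PBS pH 7.2, then mixed with compound at 0, 10, 20 or 50 µg/mL. Mixtures were incubated 24 h at 37 °C in the dark. CD spectra were recorded from 200–320 nm in 1 cm quartz cells, with compound-only solutions in PBS as blanks.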

SMILES | IC50 (AGS) [µM] | IC50 (K562) [µM] | IC50 (HL-60) [µM] | IC50 (A549) [µM] | logP [1] | Stability [2] | Stability (Plasma [3]) | Stability [4] | Stability (Plasma [5]) | Activity (Calf thymus DNA)
COc1cc([C@@H]2c3cc4c(cc3[C@@H](N[C@@H](C)C(=O)OCCCn3cc(F)c(=O)[nH]c3=O)[C@H]3COC(=O)[C@H]23)OCO4)cc(OC)c1O | 40.4 | 19.5 | 22.3 | 2.59 | -0.07 | – | – | – | – | –
COc1cc([C@@H]2c3cc4c(cc3[C@@H](N[C@@H](CC(C)C)C(=O)OCCCCn3cc(F)c(=O)[nH]c3=O)[C@H]3COC(=O)[C@H]23)OCO4)cc(OC)c1O | 34.5 | 5.3 | 0.73 | < 0.01 | 0.35 | – | – | – | – | –
COc1cc([C@@H]2c3cc4c(cc3[C@@H](N[C@@H](Cc3ccccc3)C(=O)OCCCCCn3cc(F)c(=O)[nH]c3=O)[C@H]3COC(=O)[C@H]23)OCO4)cc(OC)c1O | 38.8 | 13.2 | 0.04 | < 0.01 | 0.29 | Stable | Stable | Unstable | Unstable | Active
COc1cc([C@@H]2c3cc4c(cc3[C@H](O)[C@H]3COC(=O)[C@H]23)OCO4)cc(OC)c1OC [PODOFILOX] | 50.8 | > 100 | 2.75 | 7.38 | 0.69 | – | – | – | – | –
COc1cc([C@@H]2c3cc4c(cc3[C@@H](N[C@H](C(=O)OCCCn3cc(F)c(=O)[nH]c3=O)[C@@H](C)O)[C@H]3COC(=O)[C@H]23)OCO4)cc(OC)c1O | 141 | 30.8 | 23.2 | 6.95 | -0.12 | – | – | – | – | –
COc1cc([C@@H]2c3cc4c(cc3[C@@H](N[C@@H](Cc3ccc(O)cc3)C(=O)OCCCn3cc(F)c(=O)[nH]c3=O)[C@H]3COC(=O)[C@H]23)OCO4)cc(OC)c1O | 115 | 28.6 | 26.6 | 21.7 | 0.07 | – | – | – | – | –
O=c1[nH]cc(F)c(=O)[nH]1 [FLUOROURACIL] | > 100 | > 100 | – | – | – | – | – | – | – | –
COc1cc([C@@H]2c3cc4c(cc3[C@@H](N[C@H](C(=O)OCCCn3cc(F)c(=O)[nH]c3=O)C(C)C)[C@H]3COC(=O)[C@H]23)OCO4)cc(OC)c1O | 62.5 | 13.5 | 5.8 | 1.92 | 0.34 | – | – | – | – | –
COc1cc([C@@H]2c3cc4c(cc3[C@@H](N[C@@H](Cc3ccccc3)C(=O)OCCCCn3cc(F)c(=O)[nH]c3=O)[C@H]3COC(=O)[C@H]23)OCO4)cc(OC)c1O | 23.7 | 9.2 | 0.42 | 0.3 | 0.43 | – | – | – | – | –
COc1cc([C@@H]2c3cc4c(cc3[C@@H](N[C@@H](CC(C)C)C(=O)OCCCn3cc(F)c(=O)[nH]c3=O)[C@H]3COC(=O)[C@H]23)OCO4)cc(OC)c1O | 59.2 | 9.5 | 0.13 | 0.01 | 0.33 | – | – | – | – | –
COc1cc([C@@H]2c3cc4c(cc3[C@@H](N[C@@H](CC(C)C)C(=O)OCCCCCn3cc(F)c(=O)[nH]c3=O)[C@H]3COC(=O)[C@H]23)OCO4)cc(OC)c1O | 23.5 | 6 | 0.31 | 0.53 | 0.51 | – | – | – | – | –
CC[C@H](C)[C@H](N[C@@H]1c2cc3c(cc2[C@@H](c2cc(OC)c(O)c(OC)c2)[C@H]2C(=O)OC[C@@H]21)OCO3)C(=O)OCCCn1cc(F)c(=O)[nH]c1=O | 56.2 | 5.1 | 0.24 | 0.18 | 0.59 | – | – | – | – | –
COc1cc([C@@H]2c3cc4c(cc3[C@@H](N[C@@H](Cc3ccccc3)C(=O)OCCCn3cc(F)c(=O)[nH]c3=O)[C@H]3COC(=O)[C@H]23)OCO4)cc(OC)c1O | 23.6 | 5.8 | 0.31 | 0.48 | 0.65 | – | – | – | – | –
COc1cc([C@@H]2c3cc4c(cc3[C@@H](N[C@@H](CCSC)C(=O)OCCCn3cc(F)c(=O)[nH]c3=O)[C@H]3COC(=O)[C@H]23)OCO4)cc(OC)c1O | 24.8 | 8.8 | 0.99 | 0.29 | 0.23 | – | – | – | – | –
